# Screens: PubChem BioAssay, several laboratories
# The list is not random: actives were taken first. Their share in the collection is about 2.1%.
# Beta2AR agonist – agonists of human beta-2 adrenergic receptor inducing internalization; response, % (test concentration not listed); Am2.2-beta2AR cells, FAP receptor internalization, flow cytometry; P07550; 0.43% of 340,000 active;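 active = response above a set limit, near 3 SD of response in nonfluorescent compounds, cut at about 42% in these data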
# Target sequence (P07550 whole entry, looked up): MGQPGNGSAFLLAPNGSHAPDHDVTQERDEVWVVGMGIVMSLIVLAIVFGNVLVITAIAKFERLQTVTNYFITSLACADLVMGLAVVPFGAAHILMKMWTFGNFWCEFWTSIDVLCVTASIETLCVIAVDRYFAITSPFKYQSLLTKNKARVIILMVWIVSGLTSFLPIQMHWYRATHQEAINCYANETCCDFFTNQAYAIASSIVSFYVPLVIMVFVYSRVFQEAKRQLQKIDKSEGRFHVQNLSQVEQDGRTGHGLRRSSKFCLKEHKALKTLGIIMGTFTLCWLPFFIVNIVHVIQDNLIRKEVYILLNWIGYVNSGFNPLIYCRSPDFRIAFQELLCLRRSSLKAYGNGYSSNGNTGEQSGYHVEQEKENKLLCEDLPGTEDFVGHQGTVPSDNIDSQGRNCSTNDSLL
# UCH37 inh – inhibitors of human deubiquitinating enzyme UCH37; purified proteasome/UCH37, Ub-AMC cleavage fluorescence; inhibition, % (test concentration not listed); 0.33% of 330,000 active; AID 588478;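 active = mean inhibition over replicate wells above about 20%, limit read from the data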;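 note: 0% = compound-free wells with enzyme and 100% = wells lacking proteasome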
# Target sequence (Q9Y5K5 whole entry, looked up): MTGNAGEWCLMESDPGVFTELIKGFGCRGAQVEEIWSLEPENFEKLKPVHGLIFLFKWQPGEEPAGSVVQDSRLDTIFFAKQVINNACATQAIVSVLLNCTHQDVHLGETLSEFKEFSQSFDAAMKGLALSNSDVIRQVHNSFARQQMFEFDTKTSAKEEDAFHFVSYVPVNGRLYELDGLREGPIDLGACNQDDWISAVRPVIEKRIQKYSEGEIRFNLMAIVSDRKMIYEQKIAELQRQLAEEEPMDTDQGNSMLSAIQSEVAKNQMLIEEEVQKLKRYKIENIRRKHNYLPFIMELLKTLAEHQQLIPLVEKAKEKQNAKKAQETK
#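 Material: Human UCH37 enzyme supplied as purified proteasome complex | Schedule: 30 min preincubation with enzyme, 25 min cleavage at room temperature | Detection: AMC fluorescence 355/460 nm | Measure: % inhibition of Ub-AMC cleavage fluorescence | Controls: Wells without proteasome as full block, compound-free enzyme plus substrate as uninhibited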
# aDG glyco up – increases alpha dystroglycan glycosylation; 0.22% of 360,000 active; activation, % at 10 µM; AID 624168; Pro5-aDG cells, alpha-DG glycosylation AlphaScreen (IIH6); 0% Pro5, 100% B10-LARGE cell signal;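 active = activation of at least 8% versus controls, or a plate z-score of at least 8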;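 note: Pro5 are CHO cells carrying HIG-tagged alpha-DG that lacks glycosylation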
# PfGluPho inh – PfG6PD (Plasmodium falciparum) enzyme inhibition; PfGluPho enzyme, NADPH resazurin-diaphorase fluorescence; inhibition, % at 20 µM; 0.78% of 350,000 active;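 active = inhibition reaching at least a set limit at 20 µM in the primary screen, cut at about 59% in these data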;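 note: 0% = DMSO wells with substrate and 100% = DMSO wells lacking glucose-6-phosphate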
# Cardio protect – modulators protecting cardiomyocytes from myocardial damage. H9c2 cardiomyocytes, H2O2 injury protection, ATPLite, 2 h. protection from H2O2 cell death, % at 20 µM. 0.63% of 360,000 active. AID 588492;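 active = compounds giving at least 50% protection of heart cells from peroxide-induced death in the single-dose screen, raw or plate-pattern-corrected value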;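 note: 0% = DMSO wells with peroxide and 100% = DMSO wells without peroxide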
# HKDC1 inhibitor – blocks human hexokinase HKDC1 activity | Q2TB90 | recombinant HKDC1, G6PDH/diaphorase resazurin coupled fluorescence | inhibition, % at 20 µM | 0.16% of 340,000 active;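 active = inhibition above about 35% when tested at 20 µM, limit read from the data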;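 note: plate controls were DMSO wells with enzyme for no effect and DMSO wells lacking enzyme for full effect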
#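 Material: recombinant HKDC1 hexokinase; Amount: HKDC1 at 5 µg/mL; Medium: Tris pH 8.0 buffer with MgCl2, Tween-20, BSA, BME; Schedule: 90 min reaction incubation at room temperature, dark; Technique: coupled resazurin fluorescence, excitation 525 nm, emission 613 nm.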
# PfGluPho conf – PfG6PD inhibition, single-dose confirmed | shares compounds with PfGluPho inh | recombinant PfGluPho, NADPH-diaphorase-resazurin fluorescence | inhibition, % at 20 µM | 34% of 2,400 active | AID 504753;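 active = inhibition of at least 50% at 20 µM in any single replicate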;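 note: 0% = DMSO with substrate and 100% = DMSO lacking glucose-6-phosphate substrate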
# Diaphorase 10uM – diaphorase inhibition or oxidation at 10 uM NADPH | shares compounds with PfGluPho inh | diaphorase-coupled resazurin reduction, fluorescence, NADPH 10 uM | inhibition, % at 20 µM | 39% of 820 active | AID 504862;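 active = average inhibition reaching 50% or more with the compound at 20 µM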;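 note: resorufin red fluorescence formed as diaphorase reduces resazurin using NADPH; 0% = DMSO with enzyme and 100% = DMSO without enzyme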
# Diaphorase 30uM – counter-screen for P. falciparum G6PD inhibitors: diaphorase inhibitors, oxidizers. Diaphorase/resazurin coupled assay, resorufin fluorescence, 30 uM NADPH. inhibition, % at 20 µM. 29% of 820 active. shares compounds with PfGluPho inh. AID 504863;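 active = inhibition averaging 50% or more, tested at 20 µM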;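 note: 0% = DMSO with enzyme and 100% = DMSO wells lacking diaphorase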
# * marks the source's active call; other numbers are inactive results; i = inactive; · = not tested or not shown.
SMILES,Beta2AR agonist,UCH37 inh,aDG glyco up,PfGluPho inh,Cardio protect,HKDC1 inhibitor,PfGluPho conf,others
CC1(C)C2CC=C(C=NNC(=O)C(N)=O)C1C2 (stereo not drawn),·,4,·,·,·,·,·,
O=C(NNC(=O)c1ccc(NC(=O)c2ccccc2)cc1)c1ccc(F)cc1,-1,-3,0,5,0,3,·,
O=C(N/N=C/c1ccc(F)cc1)c1cc(-c2ccccn2)nc2ccccc12,-3,·,0,-11,1,-5,·,
CCOC(=O)/C(C#N)=C1/C=C(C)NC(c2ccccc2O)=N1,19,-58,0,12,-16,19,·,
Cc1cc(=O)c2c(o1)C(=O)c1occc1C2=O,-7,·,0,86*,-6,23,53*,Diaphorase 10uM=65*;Diaphorase 30uM=62*
Cn1cnc([N+](=O)[O-])c1Sc1nc2ccccc2[nH]1,-6,5,0,5,5,2,·,
CC(=O)Oc1cccc2c1C(=O)c1c(OC(C)=O)cc(C(=O)O)cc1C2=O,8,·,0,-7,-9,21,·,
CCOC(=O)CNC(=O)c1cc(-c2ccccn2)nc2c(C)c(Cl)ccc12,4,0,0,13,2,-4,·,
O=C(NN=Cc1cccc(OC(=O)c2ccc([N+](=O)[O-])cc2)c1)c1cccnc1,·,5,·,·,·,·,·,
O=C(Nc1ccccc1C(=O)N/N=C/c1ccco1)c1ccccc1Cl,0,·,0,70*,2,0,52*,Diaphorase 10uM=52*;Diaphorase 30uM=39
c1cc(CNc2ccc3c(c2)OCO3)ccn1,1,-9,0,61*,3,23,53*,Diaphorase 10uM=15;Diaphorase 30uM=11
CC(=NNC(=O)c1cc(C)nc2ccccc12)c1cccc(Cl)c1,·,2,·,·,·,·,·,
O=C(CCc1ccc(S(=O)(=O)N2CCOCC2)cc1)N/N=C/c1ccc(O)c(O)c1O,-4,·,0,68*,9,23,60*,Diaphorase 10uM=33;Diaphorase 30uM=43
Nc1c(C(=O)NN=Cc2cccnc2)oc2nc(-c3ccco3)cc(-c3ccco3)c12,·,-13,·,·,·,·,·,
C=CCc1cccc(/C=N/NC(=O)c2ccccc2Br)c1O,3,·,1,75*,51*,-15,27,
O=C(c1ccco1)N1CCN(C(=O)c2ccc(-c3ccc([N+](=O)[O-])cc3)o2)CC1,3,14,0,64*,10,7,-6,
NS(=O)(=O)c1ccc(NC(=O)c2ccc(-c3ccccc3)cc2)cc1,1,4,0,-15,5,6,·,
CCN(CC)c1ccc(N)cc1S(=O)(=O)Nc1ccccc1OC,-1,1,0,67*,4,-9,35,
Cc1c(/C=N/O)c2ccccn2c1C(=O)c1ccc(F)cc1,11,·,0,76*,-6,4,42,
CC1CCc2[nH]c3ccc(C(=O)N(C)CC(=O)Nc4ccccc4Cl)cc3c2C1 (stereo not drawn),-7,-3,0,60*,-1,-3,24,
COc1cc(C(=O)Nc2cccnc2)cc(OC)c1OC,1,2,0,7,16,-9,·,
O=C(Nc1nnc(S(=O)(=O)N2CCCCC2)s1)c1ccc(Cl)cc1,-6,4,0,106*,-30,0,44*,Diaphorase 10uM=59*;Diaphorase 30uM=32
COc1ccc(C=NNC(=O)c2c(Br)cnn2C)c2ccccc12,·,0,·,·,·,·,·,
CC1(C)Cc2nc3oc4c(NCc5ccccc5)ncnc4c3cc2CO1,-2,-58,0,0,1,8,·,
O=[N+]([O-])c1cccc(C=Nn2c(-c3cccnc3)n[nH]c2=S)c1,·,7,·,·,·,·,·,
SMILES,Beta2AR agonist,UCH37 inh,aDG glyco up,PfGluPho inh,Cardio protect,HKDC1 inhibitor,PfGluPho conf,others
C=CCn1c(C2CC2)n[nH]c1=S,3,1,0,9,3,-10,·,
O=C(NN=Cc1cccc([N+](=O)[O-])c1)c1cccc2ccccc12,0,·,0,16,0,-2,·,
CN1CC(=O)N(CC(=O)Nc2ccc(N(C)C)cc2)c2ccccc2C1=O,-3,1,0,63*,6,4,6,
CCNc1nc(NC(C)C)nc(NS(=O)(=O)c2ccc(Cl)cc2)n1,-4,3,0,83*,-3,12,55*,Diaphorase 10uM=63*;Diaphorase 30uM=47
Cc1ccc(S(=O)(=O)NNc2ccccc2)cc1,9,1,0,65*,2,-8,47*,Diaphorase 10uM=42;Diaphorase 30uM=19
Cc1ccsc1/C=N/NC(=O)CSCc1ccc(Cl)cc1,2,·,0,114*,-18,-3,65*,Diaphorase 10uM=78*;Diaphorase 30uM=58*
O=C(N/N=C/c1ccc(N2CCOCC2)o1)c1cccc([N+](=O)[O-])c1,7,·,0,70*,1,17,-21,
Cc1ccn2c(C(=O)NN=Cc3ccc4c(c3)OCO4)c(C)nc2c1,·,6,·,·,·,·,·,
Cc1ccc(-c2nc3n(n2)Cc2ccccc2-3)cc1,-24,1,0,77*,-39,-2,37,
CCOC(=O)c1sc(=S)n(-c2ccccc2)c1N,10,2,0,5,0,-5,·,
O=C(CSc1nc2ccc(Cl)cc2[nH]1)Nc1ccc2[nH]c(=O)[nH]c2c1,7,2,0,60*,4,23,24,
CC(=NNC(=O)CCc1ccccc1)c1ccc(Br)cc1,·,4,·,·,·,·,·,
Cc1cc(NC(=O)c2oc3ccccc3c2C)ccc1-n1cnnn1,-3,-5,0,111*,19,19,73*,Diaphorase 10uM=72*;Diaphorase 30uM=43
COc1ccc(CN(C)S(=O)(=O)c2nnc(NC(=O)c3ccc(C)cc3)s2)cc1OC,5,2,0,88*,-4,1,70*,Diaphorase 10uM=39;Diaphorase 30uM=27
CCC(C)(C)n1nnnc1C(c1ccc2ncccc2c1)N1CCN(c2ccc(O)cc2)CC1 (stereo not drawn),-2,1,0,46,-1,8,35,
O=C(Nc1nc2ccccc2n1CCN1CCOCC1)c1ccc(Cl)cc1,-5,-275,0,68*,12,-14,43,
Cc1ccc(S(=O)(=O)NNc2nc3ccccc3nc2C(F)(F)F)cc1,-5,2,0,65*,14,0,20,
COc1ccccc1Cn1c(C(C)C)nc2ccccc21,-5,4,0,-34,-6,0,·,
Cc1ccc(NS(=O)(=O)c2ccc(OCC(=O)N3CCOCC3)cc2)cc1,-9,0,0,-6,4,-7,·,
O=C1c2ccccc2C(=O)C1c1nccc2ccccc12,-1,0,0,-12,-34,-1,·,
CCNC(=O)CC(C)=NNC(=O)C(=O)Nc1ccc(CC)cc1,·,5,·,·,·,·,·,
COc1ccc(OC)c(C=NNC(=O)c2c(C)nc3cc(C)ccn23)c1,·,-380,·,·,·,·,·,
CCCc1ncc(CN2CCCC(C(=O)Nc3ccc(-c4cccc(OC)c4)cc3)C2)cn1 (stereo not drawn),13,3,1,-2,-6,3,·,
Oc1cc(-n2cccn2)c(O)cc1-n1cccn1,4,-2,0,102*,1,2,86*,Diaphorase 10uM=36;Diaphorase 30uM=0
